Measurements from different studies.
Protocols differ between the studies behind these lines.
Target: Sodium-dependent serotonin transporter (SLC6A4, Homo sapiens, UniProt P31645)

CN(C)CCCN1c2ccccc2CCc2ccccc21  inhibition (transporter uptake; inhibitor; radiometric; COS-7; 4 nM): 19.6%
CCN(Cc1ccccc1C(F)(F)F)C(=O)C1CCN(S(=O)(=O)c2ccc3[nH]ncc3c2)CC1  inhibition (ligand displacement; radioligand; 10 µM): 2%
O=C1N=C(N2CCCCN2)S/C1=C\c1ccc(F)cc1O  inhibition (ligand displacement; radioligand; 10 µM): < 10%
CCCNc1nc2ccccc2n1Cc1ccc(Cl)cc1  inhibition (ligand displacement; 10 µM): -8.27%
O=C(c1ccc(Cl)cc1)N(Cc1ccccc1)C1CCCCC1  inhibition (cell-free assay; 10 µM): -7.1%
CCN(CC)c1ccc(C2Nc3ccc(C(=O)c4ccccc4)cc3NC3=C2C(=O)CC(C)(C)C3)cc1 (stereo not shown)  inhibition (ligand displacement; radioligand; 10 µM): 57%
CN1CCN(CCCOc2ccc(=O)n(-c3ccc(Cl)c(Cl)c3)n2)CC1  inhibition (ligand displacement; 1 µM): 21.7%
N#Cc1cc(Cn2c(N3CCCC3)nc3ccccc32)ccc1F  inhibition (ligand displacement; 10 µM): -16.9%
COc1ccc(-n2nc(OCCCN3CCCCC3)ccc2=O)cc1  inhibition (ligand displacement; 1 µM): 43.6%
COc1cc(NC(C)=O)c(Cl)cc1C(=O)Nc1nccs1  inhibition (cell-free assay; 10 µM): -12.3%
